{"data": "Measured values gathered from unrelated publications", "Dihydroorotate dehydrogenase (quinone), mitochondrial": "Dihydroorotate dehydrogenase (quinone), mitochondrial (Rattus norvegicus, UniProt Q63707)", "CYP2D6": "Cytochrome P450 2D6 (CYP2D6, Homo sapiens, UniProt P10635)", "note": "Protocols differ between the studies behind these lines."}
{"Structure (SMILES)": "Cn1nc2c(=O)n(C3CC3)ccc2c1[C@](O)(c1cnc(C(F)(F)F)c(Cl)c1)C(F)(F)F", "target": "Dihydroorotate dehydrogenase (quinone), mitochondrial", "assay": "enzyme activity, inhibitor, absorbance", "endpoint": "IC50", "value": "16 µM"}
{"Structure (SMILES)": "C=C(F)C(=O)N1CCN(c2nc(OC[C@@H]3CCCN3C)nc3c2CCN(c2cccc4cccc(Cl)c24)C3)C[C@@H]1CC#N", "target": "CYP2D6", "assay": "enzyme activity, inhibitor", "system": "human, liver microsomes", "endpoint": "Ki", "value": "26.4 µM"}
{"Structure (SMILES)": "O=C1CCC(=O)N1Cc1cc2nccc(-c3cc(Cl)cc4c3N([C@@H]3CNC5(CCC5)C3)CCC4)c2s1", "target": "Ubiquitin carboxyl-terminal hydrolase 7 (USP7, Homo sapiens, UniProt Q93009)", "assay": "binding, SPR", "endpoint": "Kd", "value": "0.0001 µM"}
{"Structure (SMILES)": "Cc1ccc(C(=O)Nc2ccc(CN3CCN(C)CC3)c(C(F)(F)F)c2)cc1C#Cc1cnc2cccnn12", "target": "Calmodulin-domain protein kinase 1, putative (Cryptosporidium parvum, UniProt A3FQ16)", "assay": "enzyme activity, inhibitor", "endpoint": "IC50", "value": "> 1 µM"}
{"Structure (SMILES)": "COc1cc(O)c2c(c1)C(=O)c1cc(C)cc(O)c1C2=O", "target": "CYP2D6", "assay": "enzyme activity, inhibitor", "system": "human, liver microsomes", "conditions": "pH 7.4", "endpoint": "Ki", "value": "8.66 µM"}
{"Structure (SMILES)": "C[C@@H]1CN(c2ccc(-c3cc(C(=O)NCCCNC(=O)/C=C/c4[nH]cc(C(=O)N[C@@H](CC(N)=O)c5ccc(F)c(Cl)c5)c4-c4ccc(Cl)cc4F)ccc3F)cc2NC(=O)c2c[nH]c(=O)cc2C(F)(F)F)C[C@H](C)N1C", "target": "DDB1- and CUL4-associated factor 1 (DCAF1, Homo sapiens, UniProt Q9Y4B6)", "assay": "binding, SPR", "endpoint": "Kd", "value": "0.0152 µM"}
{"Structure (SMILES)": "Cc1ccc2[nH]c(=O)c(CNC3CCCCC3)cc2c1", "target": "Alpha-1B adrenergic receptor (ADRA1B, Homo sapiens, UniProt P35368)", "assay": "ligand displacement in cells", "endpoint": "Ki", "value": "0.155 µM"}
{"Structure (SMILES)": "CCNC(=O)/C=C/c1cccc(Br)c1", "target": "Sodium-dependent neutral amino acid transporter B(0)AT1 (SLC6A19, Homo sapiens, UniProt Q695T7)", "assay": "transporter uptake, inhibitor, radiometric", "endpoint": "IC50", "value": "0.84 µM"}
{"Structure (SMILES)": "Cn1nc2c(=O)n(C3CC3)ncc2c1[C@](O)(c1cnc(C(F)(F)F)c(Cl)c1)C(F)(F)F", "target": "Dihydroorotate dehydrogenase (quinone), mitochondrial", "assay": "enzyme activity, inhibitor, absorbance", "endpoint": "IC50", "value": "> 30 µM"}
{"Structure (SMILES)": "Nc1ccccc1NC(=O)c1ccc(CNc2ccc(NC3=C(Cl)C(=O)c4cccnc4C3=O)cc2)cc1", "target": "Histone deacetylase 3 (HDAC3, Homo sapiens, UniProt O15379)", "assay": "enzyme activity, inhibitor", "endpoint": "IC50", "value": "0.716 µM"}
{"Structure (SMILES)": "Cc1nn(CCc2ccccc2)c2ncc(C(=O)NCc3cccnc3)c(Cl)c12", "target": "Prolyl endopeptidase (PREP, Homo sapiens, UniProt P48147)", "assay": "enzyme activity, inhibitor, fluorescence", "endpoint": "IC50", "value": "14 µM"}
{"Structure (SMILES)": "Cn1nc2c(=O)n(C3CC3)ncc2c1[C@](N)(c1ccc(C(F)(F)F)c(Cl)c1)C1CC1", "target": "Dihydroorotate dehydrogenase (quinone), mitochondrial", "assay": "enzyme activity, inhibitor, absorbance", "endpoint": "IC50", "value": "6.2 µM"}
